Assays:
Mus musculus [1] = assay: Hypolipidiemic activity in tyloxapol-induced ICR mouse hyperlipidemic model assessed as reduction in serum cholesterol level at 25 mg/kg, ip after 24 hrs; type: functional; design: scale not given: the % may be the effect or the level left; conditions: route intraperitoneal
Mus musculus [2] = assay: Hypolipidiemic activity in tyloxapol-induced ICR mouse hyperlipidemic model assessed as increase in serum HDL-cholesterol level at 25 mg/kg, ip after 24 hrs; type: functional; conditions: route intraperitoneal
Mus musculus [3] = assay: Hypolipidiemic activity in tyloxapol-induced ICR mouse hyperlipidemic model assessed as reduction in serum LDL-cholesterol level at 100 mg/kg, ip after 24 hrs; type: functional; design: scale not given: the % may be the effect or the level left; conditions: route intraperitoneal
Mus musculus [4] = assay: Hypolipidiemic activity in tyloxapol-induced ICR mouse hyperlipidemic model assessed as reduction in serum triglyceride level at 25 mg/kg, ip after 24 hrs; type: functional; design: scale not given: the % may be the effect or the level left; conditions: route intraperitoneal
Mus musculus [5] = assay: Hypolipidiemic activity in tyloxapol-induced ICR mouse hyperlipidemic model assessed as reduction in serum LDL-cholesterol level at 50 mg/kg, ip after 24 hrs; type: functional; design: scale not given: the % may be the effect or the level left; conditions: route intraperitoneal
Mus musculus [6] = assay: Hypolipidiemic activity in tyloxapol-induced ICR mouse hyperlipidemic model assessed as reduction in serum cholesterol level at 100 mg/kg, ip after 24 hrs; type: functional; design: scale not given: the % may be the effect or the level left; conditions: route intraperitoneal
Mus musculus [7] = assay: Hypolipidiemic activity in tyloxapol-induced ICR mouse hyperlipidemic model assessed as increase in serum HDL-cholesterol level at 50 mg/kg, ip after 24 hrs; type: functional; conditions: route intraperitoneal
Mus musculus [8] = assay: Hypolipidiemic activity in tyloxapol-induced ICR mouse hyperlipidemic model assessed as increase in serum HDL-cholesterol level at 100 mg/kg, ip after 24 hrs; type: functional; conditions: route intraperitoneal
Mus musculus [9] = assay: Hypolipidiemic activity in tyloxapol-induced ICR mouse hyperlipidemic model assessed as reduction in serum LDL-cholesterol level at 25 mg/kg, ip after 24 hrs; type: functional; design: scale not given: the % may be the effect or the level left; conditions: route intraperitoneal
Mus musculus [10] = assay: Hypolipidiemic activity in tyloxapol-induced ICR mouse hyperlipidemic model assessed as reduction in serum cholesterol level at 50 mg/kg, ip after 24 hrs; type: functional; design: scale not given: the % may be the effect or the level left; conditions: route intraperitoneal
Mus musculus [11] = assay: Hypolipidiemic activity in tyloxapol-induced ICR mouse hyperlipidemic model assessed as reduction in serum triglyceride level at 50 mg/kg, ip after 24 hrs; type: functional; design: scale not given: the % may be the effect or the level left; conditions: route intraperitoneal
Mus musculus [12] = assay: Hypolipidiemic activity in tyloxapol-induced ICR mouse hyperlipidemic model assessed as reduction in serum triglyceride level at 100 mg/kg, ip after 24 hrs; type: functional; design: scale not given: the % may be the effect or the level left; conditions: route intraperitoneal
[13] = Metabolic stability in presence of pepsin (unknown origin) assessed as retention time by HPLC analysis; type: ADME; conditions: human, isolated protein
[14] = Metabolic stability in presence of alpha-chymotrypsin (unknown origin) assessed as retention time by HPLC analysis; type: ADME; conditions: human
Mus musculus [15] = assay: Hypolipidemic activity in tyloxapol-induced ICR mouse hyperlipidemic model assessed as reduction in serum triglyceride level at 17 mg/kg, ip after 24 hrs; type: functional; design: scale not given: the % may be the effect or the level left; conditions: route intraperitoneal
In short: (§1)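 Male ICR mice (25–30 g) were kept at 24 °C with a 12 h light/dark cycle on standard pellet diet with free water. Hyperlipidemia was induced with tyloxapol (400 per table) and test agents were given ip. After 24 h, retro-orbital blood was centrifuged and serum TC, HDL-C and TG were measured. LDL-C was calculated by the Friedewald equation. Assays were run in duplicate; values are means of 6 mice.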

Mus musculus [16] = assay: Hypolipidiemic activity in tyloxapol-induced ICR mouse hyperlipidemic model assessed as reduction in serum LDL-cholesterol level at 17 mg/kg, ip after 24 hrs; type: functional; design: scale not given: the % may be the effect or the level left; conditions: route intraperitoneal; in short: as §1
Mus musculus [17] = assay: Hypolipidiemic activity in tyloxapol-induced ICR mouse hyperlipidemic model assessed as reduction in serum cholesterol level at 17 mg/kg, ip after 24 hrs; type: functional; design: scale not given: the % may be the effect or the level left; conditions: route intraperitoneal; in short: as §1
Mus musculus [18] = assay: Hypolipidiemic activity in tyloxapol-induced ICR mouse hyperlipidemic model assessed as increase in serum HDL-cholesterol level at 17 mg/kg, ip after 24 hrs; type: functional; conditions: route intraperitoneal; in short: as §1

Row | Retention_time [13] | Retention_time [14] | Retention time [14] | SMILES | Activity (Mus musculus [1]) | Activity (Mus musculus [2]) | Activity (Mus musculus [3]) | Activity (Mus musculus [4]) | Activity (Mus musculus [5]) | Activity (Mus musculus [6]) | Activity (Mus musculus [7]) | Activity (Mus musculus [8]) | Activity (Mus musculus [9]) | Activity (Mus musculus [10]) | Activity (Mus musculus [11]) | Activity (Mus musculus [12]) | Activity (Mus musculus [15]) | Activity (Mus musculus [16]) | Activity (Mus musculus [17]) | Activity (Mus musculus [18])
1 |  |  |  | CCCc1cc(OC)c(OCC(=O)OC)cc1O | -79.77% | 91.53% | -81.23% | -84.13% | -87.97% | -74.02% | 57.63% | 50.85% | -89.32% | -80.21% | -81.93% | -71.38% |  |  |  | 
2 |  |  |  | CCCc1cc(OC)c(OC)cc1O | -71.84% | 49.15% | -73.63% | -82.75% | -71.61% | -69.22% | 25.42% | 15.25% | -78.15% | -66.7% | -73.85% | -77.98% |  |  |  | 
3 | 8.57 min | 8.58 min |  | COc1cc(O)c(C(C)=O)cc1OC | -71.84% | -4.75% | -87.68% | -59.63% | -87.01% | -80.12% | 44.07% | 55.93% | -76.23% | -80.09% | -80.92% | -82.11% |  |  |  | 
4 | 13.81 min | 13.8 min |  | CCCCc1cc(OC)c(OCC(=O)OC)cc1O | -70.62% | 11.86% | -89.51% | -20.46% | -62.75% | -79.95% | -3.39% | 89.83% | -77.77% | -59.46% | -49.82% | -82.75% |  |  |  | 
5 | 6.95 min |  | 6.94 min | CCc1cc(OC)c(OC)cc1O | -67.13% | 33.9% | -83.93% | -76.79% | -78.34% | -75.85% | 25.42% | 71.19% | -72.47% | -73.41% | -86.97% | -81.65% |  |  |  | 
6 | 12.45 min | 12.44 min |  | CCCCc1cc(OC)c(OC)cc1O | -70.1% | 23.73% | -74.69% | -82.57% | -70.93% | -70.1% | 11.86% | 23.73% | -74.78% | -67.04% | -79.17% | -83.94% |  |  |  | 
7 | 7.78 min | 7.78 min |  | CCc1cc(OC)c(OCC(=O)OC)cc1O | -79.08% | 40.68% | -82.58% | -72.94% | -75.26% | -78.2% | 28.81% | -3.39% | -86.14% | -69.22% | -59.63% | -75.87% |  |  |  | 
8 |  |  |  | CCC(=O)c1cc(OC)c(OC)cc1O | -81.69% | 6.78% | -88.35% | -80.09% | -87.68% | -81.43% | 16.95% | 40.68% | -86.72% | -81.95% | -81.01% | -80.92% |  |  |  | 
9 | 13.84 min | 13.83 min |  | CCCC(=O)c1cc(OC)c(OC)cc1O | -74.28% | 33.9% | -88.74% | -69.54% | -87.97% | -83.26% | 30.51% | 8.47% | -80.65% | -81.4% | -77.25% | -79.36% |  |  |  | 
10 | 8.67 min | 8.68 min |  | COC(=O)COc1cc(O)c(C(C)=O)cc1OC | -74.72% | 8.47% | -85.76% | -28.62% | -76.9% | -75.33% | 1.69% | 13.56% | -81.62% | -72.71% | -74.77% | -51.38% |  |  |  | 
11 |  |  |  | CCC(=O)c1cc(OC)c(OCC(=O)OC)cc1O | -68.18% | -3.39% | -81.33% | -59.82% | -76.03% | -74.46% | 66.1% | 45.76% | -72.18% | -66.87% | -31.93% | -75.41% |  |  |  | 
12 | 13.16 min | 13.18 min |  | CCCC(=O)c1cc(OC)c(OCC(=O)OC)cc1O | -78.38% | 30.51% | -79.4% | -73.12% | -54.28% | -73.23% | 20.34% | 35.59% | -84.7% | -49.26% | -27.8% | -73.58% |  |  |  | 
13 |  |  |  | CCC(C)(C)C(=O)O[C@H]1C[C@@H](C)C=C2C=C[C@H](C)[C@H](CC[C@@H]3C[C@@H](O)CC(=O)O3)[C@H]21 [SIMVASTATIN] |  |  |  |  |  |  |  |  |  |  |  |  | -57% | -84.31% | -63.46% | 292.2%

Source: ChEMBL document CHEMBL3351651 (Bioorg Med Chem, 2014)
